# UBC13 polyUb: UBC13 polyubiquitin chain formation inhibitors, primary screen, biochemical, TR-FRET, uHTS; Ubiquitin-conjugating enzyme E2 N (Homo sapiens), P61088; inhibition, % at 20 µM; actives 0.47% (n = 330,000); AID 485273, 2010; in the data active = inhibition above about 45%, passing the limit was not always enough
# Target sequence (P61088 whole entry, looked up): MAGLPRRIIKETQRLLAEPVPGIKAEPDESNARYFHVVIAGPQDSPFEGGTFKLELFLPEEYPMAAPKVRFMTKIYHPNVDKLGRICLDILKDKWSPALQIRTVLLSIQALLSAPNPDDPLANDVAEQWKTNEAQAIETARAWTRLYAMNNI
# iPSC survival up: enhancers of single-cell hiPSC survival, primary screen, ATPlite luminescence; 100% = ROCK inhibitor wells, 0% = DMSO; survival enhancement, % at 20 µM; actives 0.044% (n = 360,000); in the data active = survival enhancement above about 18%;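 also: cells exposed to compounds for 16 hours before the ATP read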
# MIN6 prolif: inducers of MIN6 beta-cell proliferation, primary screen, ATP luminescence, uHTS. MIN6 cells proliferation, ATPlite luminescence, 48 h; cells starved in 0.2% serum; 100% = growth in 10% serum. proliferation, % at 10 µM. actives 0.29% (n = 330,000);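 active = compounds whose signal lies at least 3.5 SD above the mean of all wells on their plate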;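 also: 0% = DMSO-treated cells in low-serum medium and 100% = 10% serum control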
# Granule exo inh: LAMP-1 surface exposure blockers, TALL-104 cells – cell-based, flow cytometry, MLPCN library, primary screen | TALL-104 LAMP-1 surface exposure; cells stimulated with thapsigargin and PMA | actives 0.66% (n = 360,000) | inhibition, % at 10 µM;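 active = inhibition above about 55%, limit read from the data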
# MPTP inh: mitochondrial permeability transition pore inhibitors, primary screen, biochemical, isolated mouse mitochondria, absorbance | Ca2+ swelling absorbance, 30 min | inhibition, % at 10 µM | actives 1.4% (n = 360,000);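 active = inhibition of 50% or more, scaled per plate between neutral and stimulator controls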;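 also: 0% = DMSO wells given calcium and 100% = 1 mM EGTA wells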
# Apaf-1 inh: inhibitors of human Apaf-1 apoptosome, primary screen, biochemical, DEVD-Rh110 fluorescence, uHTS. Apoptotic protease-activating factor 1 (Homo sapiens), O14727. reconstituted apoptosome caspase-3 activity. inhibition, % at 20 µM. actives 0.71% (n = 330,000). AID 489030, 2010; active = inhibition of at least 40% at 20 µM;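 also: plate controls were DMSO wells for no effect and DEVD-CHO caspase inhibitor wells for full effect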
#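 Assay system – apoptosome proteins · Medium – Hepes buffer, pH 7.5 · Also added – cytochrome c with DEVD-Rh110 · Timing – 30 min compound preincubation, 50 min activation, room temperature · Detection – Rh110 fluorescence, excitation 480 nm, emission 540 nm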
# Active calls of the source: *; . = not tested or not shown. Shown are actives, neighbours in structure and some others; about 3% of the full set was active somewhere.
SMILES,UBC13 polyUb,iPSC survival up,MIN6 prolif,Granule exo inh,MPTP inh,Apaf-1 inh
ON=C1c2ccccc2-c2cc(Br)ccc21,.,0,.,-2,1,.
Cc1n[nH]c(C)c1CCOc1ccc(C(C)C)cc1,10,4,-5,0,40,22
COc1cccc(CN(C)C(=O)c2ccc(COc3ccc(Cl)cc3)cc2)c1OC,0,0,-3,21,3,26
CC(=NNc1nc2ccccc2s1)c1ncccn1,.,4,.,102*,1,.
CCN(CC)C(=O)[C@H]1CC(CC(=O)NCC23CC4CC(CC(C4)C2)C3)C(=O)N2CCc3c([nH]c4ccccc34)[C@]12C (some centres not stated),-3,0,-5,4,-1,30
CN(C(=O)c1ccc(N2CCCCC2)c([N+](=O)[O-])c1)C1(C)CCS(=O)(=O)C1 (configuration not stated),-19,1,0,-6,0,11
Cc1cc(/C=C2/C(=N)N3C(c4ccccc4)=CSC3=NC2=O)c(C)n1-c1ccc(Cl)cc1,.,0,.,60*,0,.
O=C(/C=C/c1ccccc1[N+](=O)[O-])N1CCc2ccccc2C1,1,0,0,-5,1,9
Cc1cc(C)nc(N(C#N)CCOc2ccc(Cl)cc2)n1,4,-2,-1,77*,-1,5
O=C1/C(=C\c2ccc(Cl)c(Cl)c2)CN(C(=O)CCN2CCOCC2)C/C1=C/c1ccc(Cl)c(Cl)c1,.,2,.,65*,-3,.
CC(=O)Nc1ccc(S(=O)(=O)N2CCC(C(=O)NCc3ccncc3)CC2)cc1,0,0,-1,4,-2,-20
CCCCCCC(=O)N(O)C1CC(=O)N(c2ccc(Br)cc2)C1=O (configuration not stated),-1,-1,-4,103*,2,-6
CCCCC#Cc1cncc(C(=O)NN)c1,-1,0,-4,-3,1,-2
CCc1nn(CC(=O)NCCc2ccc(OC)cc2OC)c(=O)c2cc3occc3n12,5,1,-1,-4,2,-7
Cc1ccc(N=c2ssnc2Cl)cc1,-8,-4,-6,95*,1,6
CCN(CC)c1ccc(-c2nnc(SCC(=O)Nc3ccccc3C#N)n2-c2ccccc2)cc1,-8,0,-3,88*,0,19
COc1ccccc1C(=O)C1CCCN(C(=O)Nc2ccccc2F)C1 (configuration not stated),-8,0,-2,-4,-2,-2
COc1ccc(S(=O)(=O)N2CCCCCC2)cc1C(=O)N(C)CCOc1ccccc1,18,0,3,5,0,55*
CCc1ccccc1Nc1nc(N)nc(COC(=O)C2CCN(C(=O)c3ccc(F)cc3)CC2)n1,-1,0,1,-2,1,7
CCc1ccc2c(c1)/C(=C/C(=O)c1cccs1)C(=O)N2,-25,-2,-6,104*,2,12
C=CCOc1ccc(/C=C2\SC(=S)N(NS(=O)(=O)c3ccc(C)cc3)C2=O)cc1,-12,0,-6,-8,2,8
COC(=O)c1cc(C)sc1NC(=O)c1ccco1,8,0,-3,0,0,-4

# Source: PubChem BioAssay (several laboratories)
